Measurements reported in ChEMBL document CHEMBL5058577, “EUbOPEN Chemogenomics Library 2 (Multiplex)” (2022).

System: Fibroblast
Assay: Multiplex assay against human fibroblast
Format: toxicity, cell-based
How it was run: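 Live cells were stained at seeding with Hoechst33342, BioTracker Green Microtubule Cytoskeleton Dye, MitoTracker Red and Annexin V Alexa Fluor 680. Following compound addition, they were imaged on a CQ1 microscope at 37°C and 5% CO2 and gated by CellPathfinder machine learning into Hoechst high-intensity objects or normal cells, with normal cells split into healthy, pyknosed or fragmented nuclei and pyknosed cells into mitotic or apoptotic. Tubulin, mitochondrial-mass and membrane-permeability phenotypes are per cents of healthy-nucleus cells.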

[1] = 12 h, 1 µM, compound concentration 1 uM, replicate 1
[2] = 12 h, 1 µM, compound concentration 1 uM, replicate 2
[3] = 12 h, 10 µM, compound concentration 10 uM, replicate 1
[4] = 12 h, 10 µM, compound concentration 10 uM, replicate 2
[5] = 24 h, 1 µM, compound concentration 1 uM, replicate 1
[6] = 24 h, 1 µM, compound concentration 1 uM, replicate 2
[7] = 24 h, 10 µM, compound concentration 10 uM, replicate 1
[8] = 24 h, 10 µM, compound concentration 10 uM, replicate 2
[9] = 48 h, 1 µM, compound concentration 1 uM, replicate 1
[10] = 48 h, 1 µM, compound concentration 1 uM, replicate 2
[11] = 48 h, 10 µM, compound concentration 10 uM, replicate 1
[12] = 48 h, 10 µM, compound concentration 10 uM, replicate 2

Question: What does the source list for CN(C)CCCc1cc(C(=O)Nc2ccc(-c3ccncc3)cc2)ccc1O.Cl.Cl?
Answer: Population Apoptotic (%) [1]: 31%; Population Fragmented Nuclei (%) [1]: 15%; Population Healthy Nuclei (%) [1]: 65%; Population Hoechst High Intensity Objects (%) [1]: 4%; Population Membrane Permeable-Phenotype (%) [1]: 0%; Population Mitochondria Different-Phenotype (%) [1]: 7%; Population Mitotic Cells (%) [1]: 68%; Population Normal (%) [1]: 95%; Population Pyknosed Nuclei (%) [1]: 18%; Population Tubulin-Different-Phenotype (%) [1]: 22%; Total Cell Count [1]: 122; Population Apoptotic (%) [2]: 44%; Population Fragmented Nuclei (%) [2]: 22%; Population Healthy Nuclei (%) [2]: 52%; Population Hoechst High Intensity Objects (%) [2]: 2%; Population Membrane Permeable-Phenotype (%) [2]: 4%; Population Mitochondria Different-Phenotype (%) [2]: 4%; Population Mitotic Cells (%) [2]: 55%; Population Normal (%) [2]: 97%; Population Pyknosed Nuclei (%) [2]: 24%; Population Tubulin-Different-Phenotype (%) [2]: 40%; Total Cell Count [2]: 120; Population Apoptotic (%) [3]: 68%; Population Fragmented Nuclei (%) [3]: 33%; Population Healthy Nuclei (%) [3]: 58%; Population Hoechst High Intensity Objects (%) [3]: 7%; Population Membrane Permeable-Phenotype (%) [3]: 0%; Population Mitochondria Different-Phenotype (%) [3]: 15%; Population Mitotic Cells (%) [3]: 31%; Population Normal (%) [3]: 92%; Population Pyknosed Nuclei (%) [3]: 7%; Population Tubulin-Different-Phenotype (%) [3]: 43%; Total Cell Count [3]: 305; Population Apoptotic (%) [4]: 48%; Population Fragmented Nuclei (%) [4]: 31%; Population Healthy Nuclei (%) [4]: 51%; Population Hoechst High Intensity Objects (%) [4]: 4%; Population Membrane Permeable-Phenotype (%) [4]: 4%; Population Mitochondria Different-Phenotype (%) [4]: 6%; Population Mitotic Cells (%) [4]: 51%; Population Normal (%) [4]: 95%; Population Pyknosed Nuclei (%) [4]: 17%; Population Tubulin-Different-Phenotype (%) [4]: 45%; Total Cell Count [4]: 236; Population Apoptotic (%) [5]: 30%; Population Fragmented Nuclei (%) [5]: 16%; Population Healthy Nuclei (%) [5]: 66%; Population Hoechst High Intensity Objects (%) [5]: 1%; Population Membrane Permeable-Phenotype (%) [5]: 2%; Population Mitochondria Different-Phenotype (%) [5]: 3%; Population Mitotic Cells (%) [5]: 70%; Population Normal (%) [5]: 98%; Population Pyknosed Nuclei (%) [5]: 17%; Population Tubulin-Different-Phenotype (%) [5]: 25%; Total Cell Count [5]: 119; Population Apoptotic (%) [6]: 37%; Population Fragmented Nuclei (%) [6]: 22%; Population Healthy Nuclei (%) [6]: 50%; Population Hoechst High Intensity Objects (%) [6]: 4%; Population Membrane Permeable-Phenotype (%) [6]: 1%; Population Mitochondria Different-Phenotype (%) [6]: 7%; Population Mitotic Cells (%) [6]: 62%; Population Normal (%) [6]: 95%; Population Pyknosed Nuclei (%) [6]: 27%; Population Tubulin-Different-Phenotype (%) [6]: 45%; Total Cell Count [6]: 111; Population Apoptotic (%) [7]: 47%; Population Fragmented Nuclei (%) [7]: 30%; Population Healthy Nuclei (%) [7]: 63%; Population Hoechst High Intensity Objects (%) [7]: 6%; Population Membrane Permeable-Phenotype (%) [7]: 0%; Population Mitochondria Different-Phenotype (%) [7]: 11%; Population Mitotic Cells (%) [7]: 52%; Population Normal (%) [7]: 93%; Population Pyknosed Nuclei (%) [7]: 5%; Population Tubulin-Different-Phenotype (%) [7]: 40%; Total Cell Count [7]: 339; Population Apoptotic (%) [8]: 42%; Population Fragmented Nuclei (%) [8]: 31%; Population Healthy Nuclei (%) [8]: 53%; Population Hoechst High Intensity Objects (%) [8]: 4%; Population Membrane Permeable-Phenotype (%) [8]: 5%; Population Mitochondria Different-Phenotype (%) [8]: 5%; Population Mitotic Cells (%) [8]: 57%; Population Normal (%) [8]: 95%; Population Pyknosed Nuclei (%) [8]: 14%; Population Tubulin-Different-Phenotype (%) [8]: 42%; Total Cell Count [8]: 242; Population Apoptotic (%) [9]: 62%; Population Fragmented Nuclei (%) [9]: 28%; Population Healthy Nuclei (%) [9]: 59%; Population Hoechst High Intensity Objects (%) [9]: 0%; Population Membrane Permeable-Phenotype (%) [9]: 0%; Population Mitochondria Different-Phenotype (%) [9]: 1%; Population Mitotic Cells (%) [9]: 37%; Population Normal (%) [9]: 99%; Population Pyknosed Nuclei (%) [9]: 12%; Population Tubulin-Different-Phenotype (%) [9]: 29%; Total Cell Count [9]: 126; Population Apoptotic (%) [10]: 50%; Population Fragmented Nuclei (%) [10]: 23%; Population Healthy Nuclei (%) [10]: 54%; Population Hoechst High Intensity Objects (%) [10]: 8%; Population Membrane Permeable-Phenotype (%) [10]: 1%; Population Mitochondria Different-Phenotype (%) [10]: 5%; Population Mitotic Cells (%) [10]: 50%; Population Normal (%) [10]: 91%; Population Pyknosed Nuclei (%) [10]: 21%; Population Tubulin-Different-Phenotype (%) [10]: 46%; Total Cell Count [10]: 111; Population Apoptotic (%) [11]: 56%; Population Fragmented Nuclei (%) [11]: 28%; Population Healthy Nuclei (%) [11]: 60%; Population Hoechst High Intensity Objects (%) [11]: 11%; Population Membrane Permeable-Phenotype (%) [11]: 0%; Population Mitochondria Different-Phenotype (%) [11]: 8%; Population Mitotic Cells (%) [11]: 43%; Population Normal (%) [11]: 88%; Population Pyknosed Nuclei (%) [11]: 11%; Population Tubulin-Different-Phenotype (%) [11]: 48%; Total Cell Count [11]: 321; Population Apoptotic (%) [12]: 51%; Population Fragmented Nuclei (%) [12]: 35%; Population Healthy Nuclei (%) [12]: 53%; Population Hoechst High Intensity Objects (%) [12]: 2%; Population Membrane Permeable-Phenotype (%) [12]: 3%; Population Mitochondria Different-Phenotype (%) [12]: 2%; Population Mitotic Cells (%) [12]: 48%; Population Normal (%) [12]: 97%; Population Pyknosed Nuclei (%) [12]: 10%; Population Tubulin-Different-Phenotype (%) [12]: 39%; Total Cell Count [12]: 261
